ChEMBL document CHEMBL1133652, “Selective protection and functionalization of morphine: synthesis and opioid receptor binding properties of 3-amino-3-desoxymorphine derivatives” (J Med Chem, 2000)

Columns and labels:
[1] = Inhibition of adenylyl cyclase activity in membranes of the human SH-SY5Y neuroblastoma cell line.; format: functional, cell-based; design: concentration or dose not given beside the values; details: concentration not given here
Procedure, shortened: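 SH-SY5Y membranes (50 µg protein) incubated 15 min at 30 °C with compound at 10 µM final. The mix held 20 mM HEPES pH 7.4, creatine phosphokinase/phosphocreatine, 1 mM phenanthroline, 60 µM IBMX, 0.1 mM GTP and 0.1 mM ATP. Stopped with perchloric acid and neutralized. cAMP measured by [3H]cAMP kit. Reported as % inhibition of basal activity, duplicate, repeated at least three times.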

Mu-type opioid receptor [2] = target: T1, Mu-type opioid receptor (Cavia porcellus, UniProt P97266); experiment: (§1) Binding affinity to displace radioligand [3H]DAMGO on Opioid receptor mu 1 in guinea pig membranes.; format: cell membranes
T1 sequence (P97266 whole entry): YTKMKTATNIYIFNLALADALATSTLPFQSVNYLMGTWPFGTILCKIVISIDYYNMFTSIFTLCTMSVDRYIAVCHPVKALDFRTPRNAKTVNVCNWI

[3] = target: Kappa-type opioid receptor (Cavia porcellus, UniProt P41144); experiment: Binding affinity to displace radioligand [3H]U-69593 on Opioid receptor kappa 1 in guinea pig membranes.; format: cell membranes
Sequence of Kappa-type opioid receptor (P41144 whole entry): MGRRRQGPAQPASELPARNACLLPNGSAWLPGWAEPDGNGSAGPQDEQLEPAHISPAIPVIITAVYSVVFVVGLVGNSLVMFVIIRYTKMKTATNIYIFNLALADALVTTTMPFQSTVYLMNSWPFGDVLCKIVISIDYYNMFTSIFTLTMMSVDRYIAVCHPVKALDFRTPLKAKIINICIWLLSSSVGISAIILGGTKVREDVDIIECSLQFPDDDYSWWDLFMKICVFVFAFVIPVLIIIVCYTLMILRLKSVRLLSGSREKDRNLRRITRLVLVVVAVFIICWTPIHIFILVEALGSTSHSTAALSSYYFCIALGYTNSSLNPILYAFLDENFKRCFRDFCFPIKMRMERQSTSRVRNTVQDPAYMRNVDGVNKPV

Mu-type opioid receptor [4] = target: T1, Mu-type opioid receptor; experiment: as §1; format: cell membranes; remark: listed apart in the source
Procedure, shortened: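 Guinea pig brain membranes (500 µg protein) incubated with 12 concentrations of compound and 0.25 nM [3H]DAMGO in 50 mM Tris-HCl pH 7.5, 25 °C, 60 min. Nonspecific binding with 10 µM naloxone. Filtration, washes in cold Tris, scintillation counting. IC50 by log-probit least-squares fit, converted to Ki (Cheng-Prusoff). At least three experiments in triplicate, mean ± SE.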

[5] = Binding affinity to displace radioligand [3H]naltrindole on Opioid receptor delta 1 in guinea pig membranes.

Compound | inhibition [1] [%] | Ki (Mu-type opioid receptor [2]) [nM] | Ki [3] [nM] | Ki (Mu-type opioid receptor [4]) [nM] | Ki [5] [nM]
CNc1ccc2c3c1O[C@H]1[C@@H](O)C=C[C@H]4[C@@H](C2)N(C)CC[C@@]341 | 29 | 63 | 2800 | – | –
CN1CC[C@]23c4c5ccc(N)c4O[C@H]2[C@@H](O)C=C[C@H]3[C@H]1C5 | 26 | – | 740 | 53 | –
C[C@H]1[C@H]2Cc3ccc(Nc4ccccc4)cc3[C@@]1(C)CCN2CC1CC1 | – | – | – | – | 5.2
CN1CC[C@]23c4c5ccc(NCc6ccccc6)c4O[C@H]2[C@@H](O)C=C[C@H]3[C@H]1C5 | 17 | 33 | 3400 | – | –
CN(C)c1ccc2c3c1O[C@H]1[C@@H](O)C=C[C@H]4[C@@H](C2)N(C)CC[C@@]341 | 13 | 240 | 290 | – | –
C[C@H]1[C@H]2Cc3ccc(N)cc3[C@@]1(C)CCN2CC1CC1 | – | 1.8 | 1.2 | – | –
C[C@@H](NC(=O)[C@@H](N)Cc1ccc(O)cc1)C(=O)NCC(=O)N(C)[C@@H](Cc1ccccc1)C(=O)NCCO | 58 | – | – | – | –
CN1CC[C@]23c4c5ccc(Nc6ccccc6)c4O[C@H]2[C@@H](O)C=C[C@H]3[C@H]1C5 | 44 | 59 | 240 | – | –
